ChEMBL document CHEMBL4765399, “Design, synthesis, and biological evaluation of 5-((8-methoxy-2-methylquinolin-4-yl)amino)-1H-indole-2-carbohydrazide derivatives as novel Nur77 modulators” (Eur J Med Chem, 2020)
pIC50: −log10 of the molar value.

What was measured:
SMMC-7721 = assay: Antiproliferative activity against human SMMC-7721 cells assessed as reduction in cell viability incubated for 48 hrs by MTT assay; format: functional, cell-based; settings: SMMC-7721, 48 h
Procedure, shortened: (§1)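 MTT assay after 48 h exposure at six concentrations, range chosen by cytotoxicity. Inhibition = (ODcontrol − ODtest)/ODcontrol × 100%; IC50 is the concentration halving OD versus untreated cells. Means ± SD of three independent determinations. HepG2 and SMMC-7721 grown in DMEM, QGY-7703 and LO2 in RPMI 1640, with 10% FBS at 37 °C.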

QGY-7703 = assay: Antiproliferative activity against human QGY-7703 cells assessed as reduction in cell viability incubated for 48 hrs by MTT assay; format: functional, cell-based; settings: QGY-7703, 48 h; procedure, shortened: as §1
HepG2 = assay: Antiproliferative activity against human HepG2 cells assessed as reduction in cell viability incubated for 48 hrs by MTT assay; format: functional, cell-based; settings: HepG2, 48 h; procedure, shortened: as §1
L02 = assay: Cytotoxicity against human L02 cells assessed as reduction in cell viability incubated for 48 hrs by MTT assay; format: cell-based; settings: L02, 48 h; procedure, shortened: as §1
[1] = molecular target: Nuclear receptor subfamily 4immunitygroup A member 1 (Homo sapiens, UniProt P22736); assay: Binding affinity to Nur77 ligand binding domain (unknown origin) at 10 uM by surface plasmon resonance analysis; settings: filed as modulator
Sequence of Nuclear receptor subfamily 4immunitygroup A member 1 (P22736 whole entry, the tested form may be a part): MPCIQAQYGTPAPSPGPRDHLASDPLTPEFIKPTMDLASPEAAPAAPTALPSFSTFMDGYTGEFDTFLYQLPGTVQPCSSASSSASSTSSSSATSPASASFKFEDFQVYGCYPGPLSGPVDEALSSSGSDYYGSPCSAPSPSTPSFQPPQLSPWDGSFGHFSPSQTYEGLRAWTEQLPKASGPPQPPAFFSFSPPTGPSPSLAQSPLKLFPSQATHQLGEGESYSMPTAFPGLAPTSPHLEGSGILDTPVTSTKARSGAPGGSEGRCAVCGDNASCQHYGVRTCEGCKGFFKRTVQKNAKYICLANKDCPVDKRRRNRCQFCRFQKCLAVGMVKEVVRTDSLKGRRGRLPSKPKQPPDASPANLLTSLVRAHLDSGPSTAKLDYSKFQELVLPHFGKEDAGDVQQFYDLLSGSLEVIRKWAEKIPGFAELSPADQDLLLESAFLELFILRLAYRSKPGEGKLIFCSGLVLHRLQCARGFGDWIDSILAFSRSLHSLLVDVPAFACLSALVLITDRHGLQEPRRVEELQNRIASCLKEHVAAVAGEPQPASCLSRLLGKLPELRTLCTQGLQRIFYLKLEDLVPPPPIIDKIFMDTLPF
Procedure, shortened: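 Single-concentration SPR screen at 10.0 µM against Nur77-LBD; binding given as RU response.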

Compound: COc1ccc2[nH]c(C)c(/C=N/NC(=O)c3cc4cc(Nc5cc(C)nc6c(OC)cccc56)ccc4[nH]3)c2c1
- pIC50 (SMMC-7721): < 4.70
- pIC50 (QGY-7703): 4.85
- pIC50 (HepG2): 5.18
- pIC50 (L02): < 4.70

Compound: COc1cc(/C=N/NC(=O)c2cc3cc(Nc4cc(C)nc5c(OC)cccc45)ccc3[nH]2)cc(OC)c1
- pIC50 (SMMC-7721): < 4.70
- pIC50 (QGY-7703): < 4.70
- pIC50 (HepG2): < 4.70
- pIC50 (L02): < 4.70

Compound: COc1ccc(/C=N/NC(=O)c2cc3cc(Nc4cc(C)nc5c(OC)cccc45)ccc3[nH]2)c(OC)c1
- pIC50 (SMMC-7721): 4.79
- pIC50 (QGY-7703): 5.30
- pIC50 (HepG2): 5.13
- pIC50 (L02): 5.24

Compound: COc1ccc(/C=N/NC(=O)c2cc3cc(Nc4cc(C)nc5c(OC)cccc45)ccc3[nH]2)c(OC)c1OC
- pIC50 (SMMC-7721): 5.07
- pIC50 (QGY-7703): 5.42
- pIC50 (HepG2): 5.20
- pIC50 (L02): 4.86

Compound: COc1cccc2c(Nc3ccc4[nH]c(C(=O)N/N=C/c5cccc(C(F)(F)F)c5)cc4c3)cc(C)nc12
- pIC50 (SMMC-7721): < 4.70
- pIC50 (QGY-7703): 5.27
- pIC50 (HepG2): 5.38
- pIC50 (L02): 4.87

Compound: COc1cccc2c(Nc3ccc4[nH]c(C(=O)N/N=C/c5ccccc5Cl)cc4c3)cc(C)nc12
- pIC50 (SMMC-7721): 6.01
- pIC50 (QGY-7703): 5.97
- pIC50 (HepG2): 5.91
- pIC50 (L02): 5.43

Compound: COc1cccc(/C=N/NC(=O)c2cc3cc(Nc4cc(C)nc5c(OC)cccc45)ccc3[nH]2)c1OC
- pIC50 (SMMC-7721): 5.31
- pIC50 (QGY-7703): 5.71
- pIC50 (HepG2): 5.96
- pIC50 (L02): 5.55

Compound: COc1cccc2c(Nc3ccc4[nH]c(C(=O)N/N=C/c5cc(C(F)(F)F)ccc5Br)cc4c3)cc(C)nc12
- pIC50 (SMMC-7721): < 4.70
- pIC50 (QGY-7703): 4.89
- pIC50 (HepG2): < 4.70
- pIC50 (L02): < 4.70

Compound: COc1cccc2c(Nc3ccc4[nH]c(C(=O)N/N=C/c5ccccc5F)cc4c3)cc(C)nc12
- pIC50 (SMMC-7721): 5.86
- pIC50 (QGY-7703): 5.27
- pIC50 (HepG2): 5.91
- pIC50 (L02): 5.61

Compound: COc1cccc2c(Nc3ccc4[nH]c(C(=O)N/N=C/c5ccccn5)cc4c3)cc(C)nc12
- pIC50 (SMMC-7721): 5.36
- pIC50 (QGY-7703): < 4.70
- pIC50 (HepG2): 4.83
- pIC50 (L02): 4.99

Compound: COc1cccc2c(Nc3ccc4[nH]c(C(=O)N/N=C/c5ccc(O)cc5O)cc4c3)cc(C)nc12
- pIC50 (SMMC-7721): < 4.70
- pIC50 (QGY-7703): < 4.70
- pIC50 (HepG2): 5.09
- pIC50 (L02): 4.80

Compound: COc1ccc(/C=N/NC(=O)c2cc3cc(Nc4cc(C)nc5c(OC)cccc45)ccc3[nH]2)cc1Br
- pIC50 (SMMC-7721): < 4.70
- pIC50 (QGY-7703): 5.72
- pIC50 (HepG2): < 4.70
- pIC50 (L02): 5.92

Compound: COc1cccc2c(Nc3ccc4[nH]c(C(=O)N/N=C/c5cccnc5)cc4c3)cc(C)nc12
- pIC50 (SMMC-7721): < 4.70
- pIC50 (QGY-7703): < 4.70
- pIC50 (HepG2): < 4.70
- pIC50 (L02): < 4.70

Compound: COc1cccc2c(Nc3ccc4[nH]c(C(=O)N/N=C/c5ccc([N+](=O)[O-])cc5O)cc4c3)cc(C)nc12
- pIC50 (SMMC-7721): < 4.70
- pIC50 (QGY-7703): < 4.70
- pIC50 (HepG2): < 4.70
- pIC50 (L02): < 4.70

Compound: COc1ccc(/C=N/NC(=O)c2cc3cc(Nc4cc(C)nc5c(OC)cccc45)ccc3[nH]2)cc1OC
- pIC50 (SMMC-7721): < 4.70
- pIC50 (QGY-7703): < 4.70
- pIC50 (HepG2): < 4.70
- pIC50 (L02): < 4.70

Compound: COc1cccc2c(Nc3ccc4[nH]c(C(=O)N/N=C/c5cc6ccccc6nc5Cl)cc4c3)cc(C)nc12
- pIC50 (SMMC-7721): 4.73
- pIC50 (QGY-7703): 5.03
- pIC50 (HepG2): < 4.70
- pIC50 (L02): < 4.70

Compound: COc1cccc2c(Nc3ccc4[nH]c(C(=O)N/N=C/c5ccncc5)cc4c3)cc(C)nc12
- pIC50 (SMMC-7721): < 4.70
- pIC50 (QGY-7703): < 4.70
- pIC50 (HepG2): < 4.70
- pIC50 (L02): < 4.70

Compound: COc1cccc2c(Nc3ccc4[nH]c(C(=O)N/N=C/c5cccc(C)c5)cc4c3)cc(C)nc12
- pIC50 (SMMC-7721): 5.50
- pIC50 (QGY-7703): 5.76
- pIC50 (HepG2): 5.53
- pIC50 (L02): 5.50

Compound: COc1cccc2c(Nc3ccc4[nH]c(C(=O)N/N=C/c5ccc(F)c(C(F)(F)F)c5)cc4c3)cc(C)nc12
- pIC50 (SMMC-7721): < 4.70
- pIC50 (QGY-7703): 5.61
- pIC50 (HepG2): 5.66
- pIC50 (L02): < 4.70

Compound: COc1cccc(OC)c1/C=N/NC(=O)c1cc2cc(Nc3cc(C)nc4c(OC)cccc34)ccc2[nH]1
- pIC50 (SMMC-7721): 4.93
- pIC50 (QGY-7703): < 4.70
- pIC50 (HepG2): 5.12
- pIC50 (L02): 5.14

Compound: COc1cccc2c(Nc3ccc4[nH]c(C(=O)N/N=C/c5cc(C(C)(C)C)c(O)c(C(C)(C)C)c5)cc4c3)cc(C)nc12
- pIC50 (SMMC-7721): < 4.70
- pIC50 (QGY-7703): 5.40
- pIC50 (HepG2): 5.13
- pIC50 (L02): 5.45

Compound: COc1cc(/C=N/NC(=O)c2cc3cc(Nc4cc(C)nc5c(OC)cccc45)ccc3[nH]2)cc(OC)c1OC
- pIC50 (SMMC-7721): < 4.70
- pIC50 (QGY-7703): < 4.70
- pIC50 (HepG2): < 4.70
- pIC50 (L02): < 4.70

Compound: COc1ccc(/C=N/NC(=O)c2cc3cc(Nc4cc(C)nc5c(OC)cccc45)ccc3[nH]2)cc1C(F)(F)F
- pIC50 (SMMC-7721): 6.14
- pIC50 (QGY-7703): 6.40
- Activity [1]: 91 RU
- pIC50 (HepG2): 5.70
- pIC50 (L02): 5.28

Compound: COc1ccc(/C=N/NC(=O)c2cc3cc(Nc4cc(C)nc5c(OC)cccc45)ccc3[nH]2)cc1
- pIC50 (SMMC-7721): 5.92
- pIC50 (QGY-7703): < 4.70
- Activity [1]: 88.2 RU
- pIC50 (HepG2): 6.16
- pIC50 (L02): 6.12

Compound: COc1cccc2c(Nc3ccc4[nH]c(C(=O)N/N=C/c5ccc(C#N)cc5)cc4c3)cc(C)nc12
- pIC50 (SMMC-7721): < 4.70
- pIC50 (QGY-7703): 5.63
- pIC50 (HepG2): 4.98
- pIC50 (L02): 5.55

Compound: COc1cccc2c(Nc3ccc4[nH]c(C(=O)N/N=C/c5ccc(O)cc5)cc4c3)cc(C)nc12
- pIC50 (SMMC-7721): < 4.70
- pIC50 (QGY-7703): 4.85
- pIC50 (HepG2): < 4.70
- pIC50 (L02): 5.03

Compound: O=C(O)c1ccc2cc(-c3ccc(O)c(C45CC6CC(CC(C6)C4)C5)c3)ccc2c1 [O-DEMETHYLATED ADAPALENE]
- pIC50 (SMMC-7721): 5.28
- pIC50 (QGY-7703): 5.62
- pIC50 (HepG2): 5.53
- pIC50 (L02): 5.00

Compound: COc1ccccc1/C=N/NC(=O)c1cc2cc(Nc3cc(C)nc4c(OC)cccc34)ccc2[nH]1
- pIC50 (SMMC-7721): 5.34
- pIC50 (QGY-7703): 5.47
- pIC50 (HepG2): 5.68
- pIC50 (L02): 5.29

Compound: COc1cccc2c(Nc3ccc4[nH]c(C(=O)N/N=C/c5ccnc6ccccc56)cc4c3)cc(C)nc12
- pIC50 (SMMC-7721): < 4.70
- pIC50 (QGY-7703): 4.81
- pIC50 (HepG2): < 4.70
- pIC50 (L02): < 4.70

Compound: CC1=C(O)C(=O)C=C2C1=CC=C1[C@@]2(C)CC[C@@]2(C)[C@@H]3C[C@](C)(C(=O)O)CC[C@]3(C)CC[C@]12C [CELASTROL]
- pIC50 (SMMC-7721): 5.97
- pIC50 (QGY-7703): 5.61
- pIC50 (HepG2): 5.89
- pIC50 (L02): 5.71

Compound: COc1cccc2c(Nc3ccc4[nH]c(C(=O)N/N=C/c5ccc(C(F)(F)F)cc5C(F)(F)F)cc4c3)cc(C)nc12
- pIC50 (SMMC-7721): < 4.70
- pIC50 (QGY-7703): < 4.70
- pIC50 (HepG2): < 4.70
- pIC50 (L02): < 4.70

Compound: COc1cccc2c(Nc3ccc4[nH]c(C(=O)N/N=C/c5ccc[nH]5)cc4c3)cc(C)nc12
- pIC50 (SMMC-7721): < 4.70
- pIC50 (QGY-7703): < 4.70
- pIC50 (HepG2): < 4.70
- pIC50 (L02): < 4.70

Compound: COc1cccc2c(Nc3ccc4[nH]c(C(=O)N/N=C/c5cccs5)cc4c3)cc(C)nc12
- pIC50 (SMMC-7721): 5.19
- pIC50 (QGY-7703): 5.82
- pIC50 (HepG2): 5.26
- pIC50 (L02): 5.20

Compound: COc1ccc(/C=N/NC(=O)c2cc3cc(Nc4cc(C)nc5c(OC)cccc45)ccc3[nH]2)c2ccccc12
- pIC50 (SMMC-7721): 4.96
- pIC50 (QGY-7703): 5.34
- pIC50 (HepG2): 4.78
- pIC50 (L02): 5.04

Compound: COc1cccc(/C=N/NC(=O)c2cc3cc(Nc4cc(C)nc5c(OC)cccc45)ccc3[nH]2)c1
- pIC50 (SMMC-7721): 5.76
- pIC50 (QGY-7703): < 4.70
- pIC50 (HepG2): < 4.70
- pIC50 (L02): 5.01

Compound: COc1cccc2c(Nc3ccc4[nH]c(C(=O)N/N=C/c5cc(O)ccc5O)cc4c3)cc(C)nc12
- pIC50 (SMMC-7721): < 4.70
- pIC50 (QGY-7703): < 4.70
- pIC50 (HepG2): < 4.70
- pIC50 (L02): < 4.70
